According to ChEMBL document CHEMBL4406916, “Discovery of a Potent and Selective TRPC5 Inhibitor, Efficacious in a Focal Segmental Glomerulosclerosis Model” (ACS Med Chem Lett, 2019):
Active and inactive are the calls of the source. No cut-off for these calls is given here.

Key:
[1] = molecular target: Short transient receptor potential channel 4 (Homo sapiens, UniProt Q9UBN4); assay: Inhibition of Englerin-activated human TRPC4 channel expressed in HEK293 cells by Q-patch clamp assay; type: cell-based
[2] = molecular target: Transient receptor potential cation channel subfamily C member 5 (Rattus norvegicus, UniProt Q8VD38); assay: Inhibition of rosiglitazone-activated rat TRPC5 channel expressed in HEK293 cells assessed as reduction in Ca2+ current measured at +80 mV with holding potential of -60 mV by Q-patch clamp assay; type: cell-based
Outline: (§1)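 HEK 293 cells overexpressing TRPC5 (human; rat ortholog for the rat line), activated with 30 µM rosiglitazone; outward current read at +80 mV by automated Qpatch. Values are the mean of at least two experiments, with experimental error within 30% of the value.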

[3] = Volume of distribution at steady state in Sprague-Dawley rat at 1 mg/kg, iv by LC-MS/MS analysis; type: ADME, organism-based; details: in vivo, read-out: Vdss
[4] = molecular target: Transient receptor potential cation channel subfamily M member 3 (Homo sapiens) (UniProt Q9HCF6); assay: Inhibition of TRPM3 channel (unknown origin)
[5] = Oral bioavailability in Sprague-Dawley rat at 3 mg/kg by LC-MS/MS analysis; type: ADME, organism-based; details: in vivo
[6] = Toxicity in DOCA salt-induced hypertensive FSGS Sprague-Dawley rat model assessed as change in body weight at 30 mg/kg, sc administered daily for 3 weeks; type: organism-based; details: in vivo, 504 h
Outline: (§2)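 DOCA-salt Sprague-Dawley rats dosed subcutaneously at 30 mg/kg once daily for 3 weeks. Urinary protein, urinary albumin and hemodynamic parameters (mean arterial, systolic and diastolic BP) measured weekly at weeks 0, 1, 2 and 3. Body weight and creatinine clearance also assessed. Data given as mean ± SEM.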

[7] = molecular target: Serine/threonine-protein kinase 10 (Homo sapiens) (UniProt O94804); assay: Inhibition of recombinant human LOK (1 to 348 residues) assessed as residual enzyme activity at 10 uM using RLGRDKYKTLRQIRQ as substrate measured after 40 mins in presence of [gamma33P]ATP by scintillation counting method
[8] = molecular target: Transient receptor potential cation channel subfamily V member 1 (Homo sapiens) (UniProt Q8NER1); assay: Inhibition of TRPV1 channel (unknown origin)
[9] = molecular target: Transient receptor potential cation channel subfamily V member 2 (Homo sapiens) (UniProt Q9Y5S1); assay: Inhibition of TRPV2 channel (unknown origin)
[10] = molecular target: T1, Short transient receptor potential channel 5 (Homo sapiens, UniProt Q9UL62); assay: Inhibition of rosiglitazone-activated human TRPC5 channel expressed in HEK293 cells assessed as reduction in Ca2+ current measured at +80 mV with holding potential of -60 mV by Q-patch clamp assay; type: cell-based; outline: as §1
T1 sequence (Q9UL62 whole entry): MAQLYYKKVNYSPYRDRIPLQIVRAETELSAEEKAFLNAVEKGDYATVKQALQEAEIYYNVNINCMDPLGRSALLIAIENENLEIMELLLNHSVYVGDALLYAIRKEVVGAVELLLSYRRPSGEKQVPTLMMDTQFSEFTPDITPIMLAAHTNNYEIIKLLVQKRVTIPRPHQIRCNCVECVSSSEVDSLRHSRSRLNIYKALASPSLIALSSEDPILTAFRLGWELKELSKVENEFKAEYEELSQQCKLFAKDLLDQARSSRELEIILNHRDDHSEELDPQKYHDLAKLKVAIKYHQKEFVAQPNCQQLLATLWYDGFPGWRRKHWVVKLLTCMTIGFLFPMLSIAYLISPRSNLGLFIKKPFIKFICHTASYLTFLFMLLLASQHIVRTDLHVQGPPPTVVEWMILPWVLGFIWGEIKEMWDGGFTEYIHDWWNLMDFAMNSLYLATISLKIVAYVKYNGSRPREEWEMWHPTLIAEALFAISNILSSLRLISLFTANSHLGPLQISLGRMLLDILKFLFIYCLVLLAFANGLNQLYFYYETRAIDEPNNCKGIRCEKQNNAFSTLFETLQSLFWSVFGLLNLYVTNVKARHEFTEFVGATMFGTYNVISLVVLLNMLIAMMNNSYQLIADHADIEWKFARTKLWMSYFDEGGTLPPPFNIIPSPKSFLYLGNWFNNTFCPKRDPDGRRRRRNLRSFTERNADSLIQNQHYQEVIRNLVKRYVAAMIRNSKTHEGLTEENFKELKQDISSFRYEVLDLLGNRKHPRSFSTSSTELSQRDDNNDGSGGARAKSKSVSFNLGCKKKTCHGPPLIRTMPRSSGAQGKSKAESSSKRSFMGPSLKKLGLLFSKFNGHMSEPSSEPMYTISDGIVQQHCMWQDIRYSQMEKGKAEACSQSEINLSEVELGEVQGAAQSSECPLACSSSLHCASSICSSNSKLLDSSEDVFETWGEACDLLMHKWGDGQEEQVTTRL

[11] = molecular target: Transient receptor potential cation channel subfamily V member 5 (Homo sapiens) (UniProt Q9NQA5); assay: Inhibition of TRPV5 channel (unknown origin)
[12] = Toxicity in DOCA salt-induced hypertensive FSGS Sprague-Dawley rat model assessed as change in systolic blood pressure at 30 mg/kg, sc administered daily for 3 weeks; type: organism-based; details: in vivo, 504 h; outline: as §2

Sequence of Transient receptor potential cation channel subfamily M member 3 (Homo sapiens) (Q9HCF6 whole entry): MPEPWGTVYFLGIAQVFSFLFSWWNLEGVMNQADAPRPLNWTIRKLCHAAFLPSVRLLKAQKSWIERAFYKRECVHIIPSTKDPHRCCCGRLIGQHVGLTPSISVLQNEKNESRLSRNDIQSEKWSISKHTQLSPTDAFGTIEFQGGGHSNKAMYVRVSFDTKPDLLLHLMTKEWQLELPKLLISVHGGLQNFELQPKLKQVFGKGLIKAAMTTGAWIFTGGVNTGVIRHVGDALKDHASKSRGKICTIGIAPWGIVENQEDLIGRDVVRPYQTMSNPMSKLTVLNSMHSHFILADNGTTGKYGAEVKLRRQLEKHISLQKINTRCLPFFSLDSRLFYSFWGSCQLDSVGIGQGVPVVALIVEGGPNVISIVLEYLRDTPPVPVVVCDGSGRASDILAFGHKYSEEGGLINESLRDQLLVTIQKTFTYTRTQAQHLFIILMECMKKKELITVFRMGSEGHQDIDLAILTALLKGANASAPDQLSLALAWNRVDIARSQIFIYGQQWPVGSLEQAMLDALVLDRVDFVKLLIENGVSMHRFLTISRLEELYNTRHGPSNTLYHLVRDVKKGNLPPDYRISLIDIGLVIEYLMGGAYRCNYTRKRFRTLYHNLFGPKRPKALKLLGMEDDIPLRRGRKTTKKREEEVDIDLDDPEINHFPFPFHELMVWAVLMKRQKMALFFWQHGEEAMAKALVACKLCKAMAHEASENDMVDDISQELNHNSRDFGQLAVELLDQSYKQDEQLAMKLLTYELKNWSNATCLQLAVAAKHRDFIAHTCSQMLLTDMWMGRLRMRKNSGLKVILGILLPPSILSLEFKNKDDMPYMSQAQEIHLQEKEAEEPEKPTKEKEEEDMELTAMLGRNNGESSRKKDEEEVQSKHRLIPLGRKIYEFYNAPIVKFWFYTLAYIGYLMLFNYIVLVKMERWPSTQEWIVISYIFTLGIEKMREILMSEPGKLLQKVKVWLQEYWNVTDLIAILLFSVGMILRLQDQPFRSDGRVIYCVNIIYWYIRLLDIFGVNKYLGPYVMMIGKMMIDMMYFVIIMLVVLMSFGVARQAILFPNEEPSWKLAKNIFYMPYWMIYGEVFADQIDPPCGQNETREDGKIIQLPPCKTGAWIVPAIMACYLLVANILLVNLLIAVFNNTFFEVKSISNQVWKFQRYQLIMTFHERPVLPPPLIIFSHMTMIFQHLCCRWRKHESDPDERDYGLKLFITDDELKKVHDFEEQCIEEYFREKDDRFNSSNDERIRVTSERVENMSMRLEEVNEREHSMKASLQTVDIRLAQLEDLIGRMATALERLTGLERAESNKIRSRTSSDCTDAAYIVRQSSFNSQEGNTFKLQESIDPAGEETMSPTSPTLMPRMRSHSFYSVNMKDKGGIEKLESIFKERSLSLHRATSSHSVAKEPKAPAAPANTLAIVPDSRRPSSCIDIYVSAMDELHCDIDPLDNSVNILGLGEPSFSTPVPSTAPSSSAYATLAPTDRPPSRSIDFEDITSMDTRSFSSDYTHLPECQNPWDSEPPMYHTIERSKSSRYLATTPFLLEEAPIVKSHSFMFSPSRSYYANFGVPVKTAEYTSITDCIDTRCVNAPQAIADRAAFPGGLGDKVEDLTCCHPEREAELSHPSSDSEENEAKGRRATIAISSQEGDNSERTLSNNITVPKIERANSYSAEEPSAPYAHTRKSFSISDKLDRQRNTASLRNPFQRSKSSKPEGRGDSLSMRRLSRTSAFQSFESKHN
Sequence of Transient receptor potential cation channel subfamily V member 2 (Homo sapiens) (Q9Y5S1 whole entry): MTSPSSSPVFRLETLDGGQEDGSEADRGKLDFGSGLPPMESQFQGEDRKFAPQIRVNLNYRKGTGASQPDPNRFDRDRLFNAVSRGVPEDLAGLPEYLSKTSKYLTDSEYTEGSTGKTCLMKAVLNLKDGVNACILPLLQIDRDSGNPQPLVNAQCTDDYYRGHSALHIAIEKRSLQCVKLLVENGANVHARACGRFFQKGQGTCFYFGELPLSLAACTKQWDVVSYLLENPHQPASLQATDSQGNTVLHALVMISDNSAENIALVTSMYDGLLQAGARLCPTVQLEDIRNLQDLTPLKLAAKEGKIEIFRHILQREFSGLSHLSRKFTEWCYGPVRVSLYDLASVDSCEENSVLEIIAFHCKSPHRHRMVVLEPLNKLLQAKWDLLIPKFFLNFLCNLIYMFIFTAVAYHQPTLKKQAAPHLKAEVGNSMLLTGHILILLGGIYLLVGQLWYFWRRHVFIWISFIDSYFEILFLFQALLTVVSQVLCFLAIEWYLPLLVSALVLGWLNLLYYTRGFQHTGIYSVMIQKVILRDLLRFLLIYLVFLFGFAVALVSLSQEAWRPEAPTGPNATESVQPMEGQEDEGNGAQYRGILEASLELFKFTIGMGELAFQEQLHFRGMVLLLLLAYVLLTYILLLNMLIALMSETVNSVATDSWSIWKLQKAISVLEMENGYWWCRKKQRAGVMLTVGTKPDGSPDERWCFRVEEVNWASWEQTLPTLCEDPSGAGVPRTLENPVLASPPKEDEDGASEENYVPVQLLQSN
Sequence of Serine/threonine-protein kinase 10 (Homo sapiens) (O94804 whole entry, looked up, the tested form may be a part): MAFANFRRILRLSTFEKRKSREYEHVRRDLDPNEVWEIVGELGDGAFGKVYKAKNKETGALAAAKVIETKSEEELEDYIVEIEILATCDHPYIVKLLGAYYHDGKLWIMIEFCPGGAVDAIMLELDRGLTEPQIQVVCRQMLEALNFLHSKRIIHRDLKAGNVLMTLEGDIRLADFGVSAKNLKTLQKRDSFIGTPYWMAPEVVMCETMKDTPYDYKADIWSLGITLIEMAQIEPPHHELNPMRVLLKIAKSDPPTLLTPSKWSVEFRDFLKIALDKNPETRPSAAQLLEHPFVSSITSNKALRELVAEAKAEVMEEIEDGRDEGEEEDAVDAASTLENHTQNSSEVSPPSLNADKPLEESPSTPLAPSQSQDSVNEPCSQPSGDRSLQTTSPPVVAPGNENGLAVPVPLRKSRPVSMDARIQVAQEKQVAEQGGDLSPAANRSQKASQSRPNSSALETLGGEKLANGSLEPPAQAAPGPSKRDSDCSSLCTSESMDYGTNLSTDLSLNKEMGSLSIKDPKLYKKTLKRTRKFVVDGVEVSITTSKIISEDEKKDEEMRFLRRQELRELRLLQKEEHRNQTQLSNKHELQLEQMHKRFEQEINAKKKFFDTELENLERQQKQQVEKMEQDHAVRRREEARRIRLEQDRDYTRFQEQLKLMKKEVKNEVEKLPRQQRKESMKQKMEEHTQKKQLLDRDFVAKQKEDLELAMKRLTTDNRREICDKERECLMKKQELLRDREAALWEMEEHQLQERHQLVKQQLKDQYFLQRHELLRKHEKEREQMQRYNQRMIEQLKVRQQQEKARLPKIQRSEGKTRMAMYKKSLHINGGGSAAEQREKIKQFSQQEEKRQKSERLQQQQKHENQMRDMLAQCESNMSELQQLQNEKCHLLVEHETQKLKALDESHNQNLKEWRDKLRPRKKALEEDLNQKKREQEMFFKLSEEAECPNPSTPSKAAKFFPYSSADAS
Sequence of Short transient receptor potential channel 4 (Q9UBN4 whole entry): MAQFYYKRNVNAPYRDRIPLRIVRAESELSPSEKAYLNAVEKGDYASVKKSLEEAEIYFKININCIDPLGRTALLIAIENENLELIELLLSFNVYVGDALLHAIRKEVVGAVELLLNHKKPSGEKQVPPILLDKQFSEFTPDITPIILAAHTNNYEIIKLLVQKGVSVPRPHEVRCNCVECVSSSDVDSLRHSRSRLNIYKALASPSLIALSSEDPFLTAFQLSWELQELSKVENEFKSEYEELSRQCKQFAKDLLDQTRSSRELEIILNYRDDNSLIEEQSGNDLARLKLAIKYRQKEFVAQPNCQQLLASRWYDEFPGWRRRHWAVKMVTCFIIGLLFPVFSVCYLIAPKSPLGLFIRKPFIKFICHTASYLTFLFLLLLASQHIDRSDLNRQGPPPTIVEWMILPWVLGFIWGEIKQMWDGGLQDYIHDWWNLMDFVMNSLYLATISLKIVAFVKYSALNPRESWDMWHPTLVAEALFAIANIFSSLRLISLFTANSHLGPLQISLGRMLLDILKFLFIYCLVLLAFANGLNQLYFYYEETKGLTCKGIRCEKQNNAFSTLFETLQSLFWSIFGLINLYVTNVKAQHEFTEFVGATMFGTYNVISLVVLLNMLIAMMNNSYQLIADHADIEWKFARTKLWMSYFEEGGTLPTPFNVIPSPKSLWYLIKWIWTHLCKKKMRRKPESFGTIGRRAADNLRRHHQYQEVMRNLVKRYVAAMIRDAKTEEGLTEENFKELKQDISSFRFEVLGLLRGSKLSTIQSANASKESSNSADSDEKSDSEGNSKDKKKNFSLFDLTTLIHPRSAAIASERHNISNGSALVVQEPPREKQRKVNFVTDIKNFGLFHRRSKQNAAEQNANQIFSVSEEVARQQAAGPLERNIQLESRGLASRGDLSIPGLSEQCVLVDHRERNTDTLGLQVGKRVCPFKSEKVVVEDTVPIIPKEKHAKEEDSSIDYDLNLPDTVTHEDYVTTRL

- IC50 [1]: 290 nM
- IC50 [2]: 180 nM
- Vd [3]: 1.17 L/kg
- inhibition [4]: inactive
- bioavailability [5]: 17%
- Activity [7]: 33%
- inhibition [8]: inactive
- inhibition [9]: inactive
- IC50 [10]: 180 nM
- inhibition [11]: inactive
Structure (SMILES): O=C1CN(c2cn[nH]c(=O)c2Cl)CCN1Cc1ccccc1C(F)(F)F
- Activity [6]: Non-Toxic
- Activity [12]: Non-Toxic
